Calls of active or inactive are those of the source. No cut-off for these calls is given here. Starred links: 1 amine or outer side, 2 acyl side, 3 side chain; linkers in the order of their positions; H or OH if unused. Positions of bridges follow the written chain, without caps; N, C: chain ends. Non-standard residues stand in square brackets, D forms with d. Residues, ends and D or L forms follow the SMILES beside them. X2 = N=C(N)NCCC[C@@H](C(=O)[*:2])N(CC=[*:3])[*:1]; X4 = O=C([C@H](CO)N(CC=[*:3])[*:1])[*:2]; AllylGly = C=CC[C@H](N)C(=O)O; pGlu = O=C1CC[C@@H](C(=O)O)N1; Nle = CCCC[C@H](N)C(=O)O
Assays:
[1] = biological target: T1, Apelin receptor (Homo sapiens, UniProt P35414); experiment: Displacement of [125I]-[Nle75, Tyr77] Pyr1-apelin-13 from YFP-tagged human APJ receptor expressed in HEK293 cell membranes after 1 hr by gamma-counting method
T1 sequence (P35414 whole entry): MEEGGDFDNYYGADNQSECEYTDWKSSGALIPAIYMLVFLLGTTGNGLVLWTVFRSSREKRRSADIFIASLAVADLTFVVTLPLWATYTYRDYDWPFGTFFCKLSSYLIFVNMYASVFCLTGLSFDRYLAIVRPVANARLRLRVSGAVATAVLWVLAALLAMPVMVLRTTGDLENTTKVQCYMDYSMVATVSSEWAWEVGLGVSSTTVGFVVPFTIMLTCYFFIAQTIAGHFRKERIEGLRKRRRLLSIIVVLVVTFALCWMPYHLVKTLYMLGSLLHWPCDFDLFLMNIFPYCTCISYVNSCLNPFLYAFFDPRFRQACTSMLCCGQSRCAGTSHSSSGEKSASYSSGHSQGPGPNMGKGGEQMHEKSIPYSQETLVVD

[2] = biological target: T1, Apelin receptor; experiment: Activity at human APJ receptor expressed in HEK293 cells assessed as dissociation of Galphai1 from Gbetagamma subunit after 5 mins by BRET assay; type: cell-based
[3] = biological target: T1, Apelin receptor; experiment: Activity at GFP10-tagged human APJ receptor expressed in HEK293 cells assessed as induction of RlucII-tagged beta-arrestin-2 recruitment after 30 mins by BRET assay; type: cell-based
[4] = Half life in rat plasma at 1 mM by UPLC-MS analysis; type: ADME, cell-free
Method in brief: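 Male rat plasma incubated with peptide at 37 °C for 2, 4, 7, 24 h (or 10, 20, 60, 120 min for short-lived peptides); quenched with acetonitrile-ethanol (1:1) plus nicotinamide internal standard, then UPLC-MS. Percent remaining fitted to exponential decay for half-life; means ± SEM of three independent experiments. 1 mM is the stock solution.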

[5] = tested on: Rattus norvegicus; experiment: Hypotensive activity in Sprague-Dawley rat assessed as reduction in systemic arterial blood pressure at 19.5 or 65 nmol/kg, iv administered over 10 secs; type: functional
Method in brief: (§1)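 Male Sprague-Dawley rats (250-350g) anesthetized with intramuscular ketamine/xylazine (87/13 mg/kg), kept on a thermostatic pad. Carotid catheter for arterial pressure; jugular bolus of saline vehicle, then 5 min later peptide (19.6 or 65 nmol/kg; 0.25 ml over 10 s), followed by a saline flush.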

[6] = biological target: T1, Apelin receptor; experiment: Induction of human HA-tagged APJ receptor internalization expressed in HEK293 cells after 30 mins by ELISA; type: cell-based
[7] = AUC in Sprague-Dawley rat at 3 mg/kg, iv measured up to 120 mins by LC-MS/MS analysis; type: ADME, organism-based; set-up: dose 3 mg/kg, time < 2 hr, route intravenous; details: in vivo
Method in brief: (§2)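 Male Sprague-Dawley rats (250-350g) under intramuscular ketamine/xylazine (87/13 mg/kg); compound in 350 µL normal saline given via jugular vein. Carotid blood drawn into EDTA tubes at 1, 5, 10, 15, 30, 60, 120 min (1, 2, 5, 10, 15 min for Pyr-apelin-13), centrifuged for plasma, acetonitrile precipitation with internal standard, LC-MS/MS (ESI+, MRM).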

[8] = Drug level in Sprague-Dawley rat plasma at 3 mg/kg, iv measured at 5 mins by LC-MS/MS; type: ADME, organism-based; method in brief: as §2
[9] = tested on: Heart; experiment: Inotropic activity in Langendorff isolated-perfused Sprague-Dawley rat heart assessed as drug level causing maximum increase in left ventricular developed pressure efficacy relative to baseline control; type: functional
Method in brief: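 Sprague-Dawley rat hearts isolated and perfused in Langendorff mode with increasing peptide concentrations from 0.001 to 0.3 nM. Increase in left ventricular developed pressure recorded as the inotropic read-out, expressed as % from baseline; compared with buffer by unpaired parametric t test.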

[10] = tested on: Rattus norvegicus; experiment: Hypotensive activity in Sprague-Dawley rat assessed as reduction in systemic arterial blood pressure at 65 nmol/kg, iv administered over 10 secs; type: functional, organism-based; method in brief: as §1

CCCC[C@@H]1NC(=O)[C@@H]2CCCN2C(=O)CNC(=O)[C@@H](NC(=O)[C@H](Cc2cnc[nH]2)NC(=O)[C@H](CO)NC(=O)[C@H](CC(C)C)NC(=O)[C@H](CCCNC(=N)N)NC(=O)[C@@H]2CCCN2C(=O)[C@H](CCCNC(=N)N)NC(=O)[C@@H]2CCC(=O)N2)C/C=C\C[C@@H](C(=O)N[C@@H](Cc2ccccc2)C(=O)O)NC1=O ([pGlu]RPRLSH[AllylGly]GP[Nle][AllylGly]F-OH; staple (Z) 8-12)
Ki [1]: 0.014 µM | EC50 [2]: 0.03 µM | EC50 [3]: 0.825 µM | half-life at 1000 µM [4]: 4.6 h

C=CC[C@H](NC(=O)[C@@H]1CCCN1C(=O)[C@H](CCCC)NC(=O)[C@@H]1CCCN1C(=O)[C@H](CC=C)NC(=O)[C@H](CCCCN)NC(=O)[C@H](Cc1cnc[nH]1)NC(=O)[C@H](CO)NC(=O)[C@H](CC(C)C)NC(=O)[C@H](CCCNC(=N)N)NC(=O)[C@@H]1CCCN1C(=O)[C@H](CCCNC(=N)N)NC(=O)[C@@H]1CCC(=O)N1)C(=O)O ([pGlu]RPRLSHK[AllylGly]P[Nle]P[AllylGly]-OH)
Ki [1]: 0.0021 µM | EC50 [2]: 0.002 µM | EC50 [3]: 0.145 µM | half-life at 1000 µM [4]: 2.4 h

CCCC[C@@H]1NC(=O)[C@@H]2CCCN2C(=O)[C@@H](NC(=O)[C@H](CCCCN)NC(=O)[C@H](Cc2cnc[nH]2)NC(=O)[C@H](CO)NC(=O)[C@H](CC(C)C)NC(=O)[C@H](CCCNC(=N)N)NC(=O)[C@@H]2CCCN2C(=O)[C@H](CCCNC(=N)N)NC(=O)[C@@H]2CCC(=O)N2)CCN(S(=O)(=O)c2ccccc2[N+](=O)[O-])C/C=C\C[C@@H](C(=O)O)NC(=O)[C@@H]2CCCN2C1=O
Ki [1]: 0.00015 µM | EC50 [2]: 0.0013 µM | EC50 [3]: 0.057 µM | half-life at 1000 µM [4]: 6.8 h | Activity [5]: <=40 mmHg | EC50 [6]: 0.045 µM | AUC at 2 h [7]: 2.8 µg·h/mL | concentration at 5 min [8]: 2.5 µM | Activity [9]: 3 pM

CCCC[C@H](NC(=O)[C@@H]1CCCN1C(=O)CNC(=O)[C@H](CCCCN)NC(=O)[C@@H]1C/C=C\C[C@H](NC(=O)[C@H](CCCNC(=N)N)NC(=O)[C@@H]2CCC(=O)N2)C(=O)N[C@@H](CCCNC(=N)N)C(=O)N[C@@H](CC(C)C)C(=O)N[C@@H](CO)C(=O)N1)C(=O)N1CCC[C@H]1C(=O)N[C@@H](Cc1ccccc1)C(=O)O
half-life at 1000 µM [4]: 3.9 h | Activity [5]: <=40 mmHg | Activity [9]: Active

CCCC[C@@H]1NC(=O)[C@@H]2CCCN2C(=O)[C@@H](NC(=O)[C@H](CCCCN)NC(=O)[C@H](Cc2cnc[nH]2)NC(=O)[C@H](CO)NC(=O)[C@H](CC(C)C)NC(=O)[C@H](CCCNC(=N)N)NC(=O)[C@@H]2CCCN2C(=O)[C@H](CCCNC(=N)N)NC(=O)[C@@H]2CCC(=O)N2)C/C=C\C[C@@H](C(=O)O)NC(=O)[C@@H]2CCCN2C1=O
Ki ([1]; hek293): 0.0011 µM | EC50 ([2]; hek293): 0.019 µM | EC50 ([3]; hek293): 0.272 µM | half-life at 1000 µM [4]: 8.6 h | EC50 ([6]; hek293): 0.469 µM | AUC at 2 h [7]: 4.1 µg·h/mL | concentration at 5 min [8]: 5.6 µM

CCCC[C@H](NC(=O)[C@@H]1CCCN1C(=O)CNC(=O)[C@H](CCCCN)NC(=O)[C@H](Cc1cnc[nH]1)NC(=O)[C@H](CO)NC(=O)[C@@H]1C/C=C\C[C@H](N)C(=O)N[C@@H](CCCNC(=N)N)C(=O)N2CCC[C@H]2C(=O)N[C@@H](CCCNC(=N)N)C(=O)N1)C(=O)N1CCC[C@H]1C(=O)N[C@@H](Cc1ccccc1)C(=O)O
Ki [1]: 0.0057 µM | EC50 [2]: 0.023 µM | EC50 [3]: 0.834 µM | half-life at 1000 µM [4]: 0.8 h

CCCC[C@H](NC(=O)[C@@H]1CCCN1C(=O)CNC(=O)[C@@H]1C/C=C\CN(C(=O)[C@@H]2CCCN2C(=O)[C@H](CCCNC(=N)N)NC(=O)[C@@H]2CCC(=O)N2)[C@@H](CCCNC(=N)N)C(=O)N[C@@H](CC(C)C)C(=O)N[C@@H](CO)C(=O)N[C@@H](Cc2cnc[nH]2)C(=O)N1)C(=O)N1CCC[C@H]1C(=O)N[C@@H](Cc1ccccc1)C(=O)O ([pGlu]RP[X2]LSH[AllylGly]GP[Nle]PF-OH; staple (Z) 4-8)
Ki [1]: 0.0091 µM | EC50 [2]: 0.019 µM | EC50 [3]: 0.512 µM | half-life at 1000 µM [4]: 7.7 h

CCCC[C@H](NC(=O)[C@@H]1C/C=C\CN(C(=O)[C@H](CC(C)C)NC(=O)[C@H](CCCNC(=N)N)NC(=O)[C@@H]2CCCN2C(=O)[C@H](CCCNC(=N)N)NC(=O)[C@@H]2CCC(=O)N2)[C@@H](CO)C(=O)N[C@@H](Cc2cnc[nH]2)C(=O)N[C@@H](CCCCN)C(=O)NCC(=O)N1)C(=O)N1CCC[C@H]1C(=O)N[C@@H](Cc1ccccc1)C(=O)O ([pGlu]RPRL[X4]HKG[AllylGly][Nle]PF-OH; staple (Z) 6-10)
Ki [1]: 0.188 µM | half-life at 1000 µM [4]: > 24 h

C=CC[C@H](NC(=O)[C@H](Cc1cnc[nH]1)NC(=O)[C@H](CO)NC(=O)[C@H](CC(C)C)NC(=O)[C@H](CCCNC(=N)N)NC(=O)[C@@H]1CCCN1C(=O)[C@H](CCCNC(=N)N)NC(=O)[C@@H]1CCC(=O)N1)C(=O)NCC(=O)N1CCC[C@H]1C(=O)N[C@@H](CCCC)C(=O)N[C@@H](CC=C)C(=O)N[C@@H](Cc1ccccc1)C(=O)O ([pGlu]RPRLSH[AllylGly]GP[Nle][AllylGly]F-OH)
Ki [1]: 0.0023 µM | EC50 [2]: 0.0008 µM | EC50 [3]: 0.058 µM

CC(C)C[C@H](NC(=O)[C@H](CCCNC(=N)N)NC(=O)[C@@H]1CCCN1C(=O)[C@H](CCCNC(=N)N)NC(=O)[C@@H]1CCC(=O)N1)C(=O)N[C@@H](CO)C(=O)N[C@H]1C/C=C\C[C@@H](C(=O)N2CCC[C@H]2C(=O)N[C@@H](Cc2ccccc2)C(=O)O)NC(=O)[C@@H]2CCCN2C(=O)CNC(=O)[C@H](CCCCN)NC1=O ([pGlu]RPRLS[AllylGly]KGP[AllylGly]PF-OH; staple (Z) 7-11)
Ki [1]: 0.0014 µM | EC50 [2]: 0.02 µM | EC50 [3]: 0.4 µM | half-life at 1000 µM [4]: 6.6 h

CCCC[C@H](NC(=O)[C@@H]1C/C=C\C[C@H](NC(=O)[C@H](CC(C)C)NC(=O)[C@H](CCCNC(=N)N)NC(=O)[C@@H]2CCCN2C(=O)[C@H](CCCNC(=N)N)NC(=O)[C@@H]2CCC(=O)N2)C(=O)N[C@@H](Cc2cnc[nH]2)C(=O)N[C@@H](CCCCN)C(=O)NCC(=O)N1)C(=O)N1CCC[C@H]1C(=O)N[C@@H](Cc1ccccc1)C(=O)O ([pGlu]RPRL[AllylGly]HKG[AllylGly][Nle]PF-OH; staple (Z) 6-10)
Ki [1]: 0.268 µM | half-life at 1000 µM [4]: 4.1 h

CCCC[C@H](NC(=O)[C@@H]1CCCN1C(=O)CNC(=O)[C@H](CCCCN)NC(=O)[C@H](Cc1cnc[nH]1)NC(=O)[C@@H]1C/C=C\C[C@H](NC(=O)[C@@H]2CCC(=O)N2)C(=O)N2CCC[C@H]2C(=O)N[C@@H](CCCNC(=N)N)C(=O)N[C@@H](CC(C)C)C(=O)N1)C(=O)N1CCC[C@H]1C(=O)N[C@@H](Cc1ccccc1)C(=O)O
Ki [1]: 0.509 µM | half-life at 1000 µM [4]: 0.7 h

C=CC[C@H](NC(=O)[C@H](CO)NC(=O)[C@H](CC(C)C)NC(=O)[C@H](CCCNC(=N)N)NC(=O)[C@H](CC=C)NC(=O)[C@H](CCCNC(=N)N)NC(=O)[C@@H]1CCC(=O)N1)C(=O)N[C@@H](CCCCN)C(=O)NCC(=O)N1CCC[C@H]1C(=O)N[C@@H](CCCC)C(=O)N1CCC[C@H]1C(=O)N[C@@H](Cc1ccccc1)C(=O)O
Ki [1]: 0.0019 µM | EC50 [2]: 0.0092 µM | EC50 [3]: 0.274 µM

CCCC[C@@H]1NC(=O)[C@@H]2CCCN2C(=O)[C@@H](NC(=O)[C@@H](CCCCN)NC(=O)[C@H](Cc2cnc[nH]2)NC(=O)[C@H](CO)NC(=O)[C@H](CC(C)C)NC(=O)[C@H](CCCNC(=N)N)NC(=O)[C@@H]2CCCN2C(=O)[C@H](CCCNC(=N)N)NC(=O)[C@@H]2CCC(=O)N2)C/C=C\C[C@@H](C(=O)O)NC(=O)[C@@H]2CCCN2C1=O
Activity [10]: Active

Reference: ChEMBL document CHEMBL4020833, “A Systematic Exploration of Macrocyclization in Apelin-13: Impact on Binding, Signaling, Stability, and Cardiovascular Effects” (J Med Chem, 2018)
